Test results from ChEMBL document CHEMBL4346663, “N-Cinnamoylanthranilates as human TRPA1 modulators: Structure-activity relationships and channel binding sites” (Eur J Med Chem, 2019).
The source made the active and inactive calls. The calls are words filed in the database; no cut-off is given here.

What was measured:
[1] = Dissociation constant, pKa of the compound at pH 7.4; format: physicochemical
[2] = biological target: T1, Transient receptor potential cation channel subfamily M member 8 (Homo sapiens, UniProt Q7Z2W7); experiment: Antagonist activity at human TRPM8 expressed in HEK293 cells assessed as increase in calcium influx at 3 uM incubated for 10 mins prior to WS5 challenge by Fluo-4-AM dye based fluorescence assay relative to WS5; format: cell-based; design: scale not given: the % may be the effect or the level left
Procedure, shortened: (§1)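 hTRPM8-HEK293 cells loaded with Fluo-4AM (2 µM, 45 min). Test compound pre-incubated 10 min before WS5 standard agonist. FlexStation fluorescence at 485/538 nm. ΔRFU given as % of WS5 response after DMSO vehicle subtraction. N = 3. IC50 from dose-response curves.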
Target sequence in this assay (Q7Z2W7 whole entry, looked up): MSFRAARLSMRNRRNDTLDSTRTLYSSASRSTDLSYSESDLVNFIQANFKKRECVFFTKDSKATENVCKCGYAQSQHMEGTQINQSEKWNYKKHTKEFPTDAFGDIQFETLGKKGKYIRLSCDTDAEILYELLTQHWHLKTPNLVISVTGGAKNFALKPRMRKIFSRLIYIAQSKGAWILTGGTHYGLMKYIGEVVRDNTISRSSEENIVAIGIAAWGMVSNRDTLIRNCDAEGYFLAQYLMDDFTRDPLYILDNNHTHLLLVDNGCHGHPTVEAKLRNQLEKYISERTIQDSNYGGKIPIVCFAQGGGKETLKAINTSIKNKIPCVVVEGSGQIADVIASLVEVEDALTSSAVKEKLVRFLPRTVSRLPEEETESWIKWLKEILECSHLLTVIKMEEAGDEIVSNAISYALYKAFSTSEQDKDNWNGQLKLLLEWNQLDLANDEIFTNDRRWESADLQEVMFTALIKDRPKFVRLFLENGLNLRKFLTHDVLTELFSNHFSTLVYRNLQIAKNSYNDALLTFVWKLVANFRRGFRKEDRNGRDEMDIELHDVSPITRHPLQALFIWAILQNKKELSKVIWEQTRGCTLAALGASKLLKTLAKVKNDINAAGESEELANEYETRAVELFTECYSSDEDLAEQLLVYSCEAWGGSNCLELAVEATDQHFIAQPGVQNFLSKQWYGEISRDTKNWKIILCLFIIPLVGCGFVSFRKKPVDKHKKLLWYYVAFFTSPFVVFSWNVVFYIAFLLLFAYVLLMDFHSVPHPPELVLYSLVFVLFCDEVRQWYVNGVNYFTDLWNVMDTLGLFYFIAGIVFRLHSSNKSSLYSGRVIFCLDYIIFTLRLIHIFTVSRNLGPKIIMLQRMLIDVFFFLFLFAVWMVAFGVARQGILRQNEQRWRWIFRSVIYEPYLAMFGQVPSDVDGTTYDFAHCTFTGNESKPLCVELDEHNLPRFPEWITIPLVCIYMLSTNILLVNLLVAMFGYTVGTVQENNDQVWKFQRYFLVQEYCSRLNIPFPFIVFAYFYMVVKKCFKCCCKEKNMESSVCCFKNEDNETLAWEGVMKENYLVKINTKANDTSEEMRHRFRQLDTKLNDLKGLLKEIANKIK

[3] = biological target: T2, Transient receptor potential cation channel subfamily A member 1 (Homo sapiens, UniProt O75762); experiment: Agonist activity at human TRPA1 expressed in HEK293 cells assessed as increase in calcium influx at 3 uM by Fluo-4-AM dye based fluorescence assay relative to calcimycin; format: cell-based
T2 sequence (O75762 whole entry): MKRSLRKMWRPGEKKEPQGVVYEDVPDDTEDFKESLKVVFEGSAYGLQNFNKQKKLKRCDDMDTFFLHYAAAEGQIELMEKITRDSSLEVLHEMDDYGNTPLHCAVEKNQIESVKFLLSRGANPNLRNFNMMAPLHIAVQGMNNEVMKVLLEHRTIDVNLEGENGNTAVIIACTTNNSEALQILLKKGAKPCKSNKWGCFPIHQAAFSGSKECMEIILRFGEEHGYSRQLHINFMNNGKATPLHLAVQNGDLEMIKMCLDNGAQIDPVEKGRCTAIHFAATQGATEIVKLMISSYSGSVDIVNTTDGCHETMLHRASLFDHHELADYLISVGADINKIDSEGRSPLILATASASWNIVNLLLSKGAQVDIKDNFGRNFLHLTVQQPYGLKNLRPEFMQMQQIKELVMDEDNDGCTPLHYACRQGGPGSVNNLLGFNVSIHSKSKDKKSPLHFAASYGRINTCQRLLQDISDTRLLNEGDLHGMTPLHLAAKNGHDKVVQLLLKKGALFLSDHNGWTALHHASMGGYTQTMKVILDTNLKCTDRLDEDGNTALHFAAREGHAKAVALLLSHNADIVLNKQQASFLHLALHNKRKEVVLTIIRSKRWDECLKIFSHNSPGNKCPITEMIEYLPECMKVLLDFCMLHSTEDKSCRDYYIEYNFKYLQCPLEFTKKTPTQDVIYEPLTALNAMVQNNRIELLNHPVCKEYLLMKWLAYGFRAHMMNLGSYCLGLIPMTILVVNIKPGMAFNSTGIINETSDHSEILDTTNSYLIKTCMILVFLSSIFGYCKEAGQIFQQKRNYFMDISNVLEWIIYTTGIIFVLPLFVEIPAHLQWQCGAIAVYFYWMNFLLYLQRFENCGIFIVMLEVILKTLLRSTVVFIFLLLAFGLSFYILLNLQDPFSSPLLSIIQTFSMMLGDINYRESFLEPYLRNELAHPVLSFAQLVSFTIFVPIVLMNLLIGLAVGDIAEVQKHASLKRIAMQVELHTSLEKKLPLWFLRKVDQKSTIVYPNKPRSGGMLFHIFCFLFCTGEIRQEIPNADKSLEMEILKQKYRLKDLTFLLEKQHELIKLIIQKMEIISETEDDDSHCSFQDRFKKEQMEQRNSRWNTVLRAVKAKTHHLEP
Procedure, shortened: (§2)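 Stably transfected hTRPA1- or hTRPM8-HEK293 cells on poly-D-lysine plates for 48 h, loaded with Fluo-4AM (2 µM, 45 min, dark, room temperature), in isotonic HEPES buffer pH 7.4. FlexStation 240 s run: 20 s baseline, compound added, calcimycin added at 180 s. ΔRFU expressed as % calcimycin, DMSO-subtracted. Screening N = 3. Dose-response curves fitted for logEC50 (N = 3 in duplicate or triplicate).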

[4] = biological target: T1, Transient receptor potential cation channel subfamily M member 8; experiment: Agonist activity at human TRPM8 expressed in HEK293 cells assessed as increase in calcium influx at 100 uM by Fluo-4-AM dye based fluorescence assay relative to calcimycin; format: cell-based; procedure, shortened: as §2
Target sequence in this assay (Q7Z2W7 whole entry, looked up): as the sequence (Q7Z2W7 whole entry, looked up) above

[5] = biological target: T2, Transient receptor potential cation channel subfamily A member 1; experiment: Antagonist activity at human TRPA1 expressed in HEK293 cells assessed as increase in calcium influx at 100 uM incubated for 10 mins prior to CA addition by Fluo-4-AM dye based fluorescence assay relative to CA; format: cell-based; design: scale not given: the % may be the effect or the level left
Procedure, shortened: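 hTRPA1-HEK293 cells loaded with Fluo-4AM (2 µM). Compound pre-incubated 10 min, then cinnamaldehyde standard agonist added. FlexStation read, ex 485/em 538 nm. ΔRFU normalized to the CA response set at 100 % after DMSO vehicle subtraction. N = 3. logIC50 taken from dose-response fits.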

[6] = biological target: T1, Transient receptor potential cation channel subfamily M member 8; experiment: Antagonist activity at human TRPM8 expressed in HEK293 cells assessed as increase in calcium influx at 100 uM incubated for 10 mins prior to WS5 challenge by Fluo-4-AM dye based fluorescence assay relative to WS5; format: cell-based; design: scale not given: the % may be the effect or the level left; procedure, shortened: as §1
Target sequence in this assay (Q7Z2W7 whole entry, looked up): as above

[7] = biological target: T1, Transient receptor potential cation channel subfamily M member 8; experiment: Agonist activity at human TRPM8 expressed in HEK293 cells assessed as increase in calcium influx at 30 uM by Fluo-4-AM dye based fluorescence assay relative to calcimycin; format: cell-based; procedure, shortened: as §2
Target sequence in this assay (Q7Z2W7 whole entry, looked up): as above

[8] = biological target: T2, Transient receptor potential cation channel subfamily A member 1; experiment: Agonist activity at human TRPA1 expressed in HEK293 cells assessed as increase in calcium influx at 30 uM by Fluo-4-AM dye based fluorescence assay relative to calcimycin; format: cell-based; procedure, shortened: as §2
[9] = biological target: T2, Transient receptor potential cation channel subfamily A member 1; experiment: Antagonist activity at human TRPA1 expressed in HEK293 cells assessed as inhibition of CA-induced increase in calcium influx incubated for 10 mins prior to CA addition by Fluo-4-AM dye based fluorescence assayy; format: cell-based
[10] = biological target: T2, Transient receptor potential cation channel subfamily A member 1; experiment: Agonist activity at human TRPA1 expressed in HEK293 cells assessed as increase in calcium influx by Fluo-4-AM dye based fluorescence assay; format: cell-based; conditions: for EC50: read-out: EC50; procedure, shortened: as §2
[11] = biological target: T1, Transient receptor potential cation channel subfamily M member 8; experiment: Agonist activity at human TRPM8 expressed in HEK293 cells assessed as increase in calcium influx at 3 uM by Fluo-4-AM dye based fluorescence assay relative to calcimycin; format: cell-based; procedure, shortened: as §2
Target sequence in this assay (Q7Z2W7 whole entry, looked up): as above

[12] = biological target: T2, Transient receptor potential cation channel subfamily A member 1; experiment: Antagonist activity at human TRPA1 expressed in HEK293 cells assessed as increase in calcium influx at 3 uM incubated for 10 mins prior to CA challenge by Fluo-4-AM dye based fluorescence assay […]; format: cell-based; design: scale not given: the % may be the effect or the level left
[13] = system: Transient receptor potential cation channel subfamily A member 1 (Homo sapiens), O75762 [F909A]; experiment: Agonist activity at human TRPA1 Phe909Ala mutant expressed in HEK293 cells assessed as Ca2+ influx at 30 uM by fluorescence assay; format: cell-based
Chain of Transient receptor potential cation channel subfamily A member 1 (Homo sapiens), O75762 [F909A] (O75762 whole entry F909A): as the sequence (O75762 whole entry) above, with F909A counted along it
Procedure, shortened: (§3)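 HEK293 cells stably expressing hTRPA1 point mutants (C621A, F909A or F944A), single-cell cloned under G418 selection. Cells plated on poly-D-lysine for 48 h, loaded with Fluo-4AM 2 µM for 45 min at room temperature. FlexStation read (ex 485/em 538 nm): 20 s baseline, compound added, calcimycin added at 180 s. Response expressed as % calcimycin from ΔRFU, vehicle-subtracted, and compared with wild-type hTRPA1 cells.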

[14] = system: Transient receptor potential cation channel subfamily A member 1 (Homo sapiens), O75762 [F944A]; experiment: Agonist activity at human TRPA1 Phe944Ala mutant expressed in HEK293 cells assessed as Ca2+ influx at 30 uM by fluorescence assay; format: cell-based; procedure, shortened: as §3
Chain of Transient receptor potential cation channel subfamily A member 1 (Homo sapiens), O75762 [F944A] (O75762 whole entry F944A): as the sequence (O75762 whole entry) above, with F944A counted along it

[15] = system: Transient receptor potential cation channel subfamily A member 1 (Homo sapiens), O75762 [F909A]; experiment: Agonist activity at human TRPA1 Phe909Ala mutant expressed in HEK293 cells assessed as Ca2+ influx at 100 uM by fluorescence assay; format: cell-based
Procedure, shortened: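 HEK293 cells stably expressing hTRPA1 point mutants, made by FuGENE 6 transfection, G418 (0.5 mg ml-1) selection and single-cell cloning, grown in DMEM with 25 mM HEPES, 10% FBS and geneticin. Ca2+ influx was read by Fluo dye fluorescence at room temperature, with calcimycin added at the end. Response was ΔRFU as % of calcimycin, with the DMSO vehicle subtracted.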

[16] = system: Transient receptor potential cation channel subfamily A member 1 (Homo sapiens), O75762 [F909A]; experiment: Agonist activity at human TRPA1 Phe909Ala mutant expressed in HEK293 cells assessed as Ca2+ influx at 10 uM by fluorescence assay; format: cell-based; procedure, shortened: as §3
[17] = biological target: T1, Transient receptor potential cation channel subfamily M member 8; experiment: Antagonist activity at human TRPM8 expressed in HEK293 cells assessed as inhibition in WS5-induced increase in calcium influx incubated for 10 mins prior to WS5 challenge by Fluo-4-AM dye based fluorescence assay; format: cell-based; procedure, shortened: as §1
Target sequence in this assay (Q7Z2W7 whole entry): as the sequence (Q7Z2W7 whole entry, looked up) above

[18] = system: Transient receptor potential cation channel subfamily A member 1 (Homo sapiens), O75762 [F944A]; experiment: Agonist activity at human TRPA1 Phe944Ala mutant expressed in HEK293 cells assessed as Ca2+ influx at 10 uM by fluorescence assay; format: cell-based; procedure, shortened: as §3

COC(=O)c1ccccc1NC(=O)/C=C/c1ccc(F)cc1
pKa [1]: 13.9
Activity [2]: 85%
Activity [3]: 34%

O=C(CCc1ccccc1)Nc1ccccc1C(=O)O
Activity [4]: inactive
pKa [1]: 3.5
Activity [5]: 81%
Activity [6]: 48%
Activity [7]: inactive
Activity [8]: 10%

CCOc1cc(/C=C/C(=O)Nc2ccccc2C(=O)O)ccc1O
IC50 [9]: 106 µM
Activity [4]: inactive
pKa [1]: 3.5
Activity [5]: 34%
Activity [6]: 73%
Activity [7]: inactive
Activity [8]: 5%

O=C(/C=C/c1ccc(O)c(O)c1)Nc1ccccc1C(=O)O
Activity [4]: inactive
pKa [1]: 3.5

O=C(/C=C/c1ccc([N+](=O)[O-])cc1)Nc1ccccc1C(=O)O
Activity [4]: inactive
EC50 [10]: 219 µM
pKa [1]: 3.4
Activity [5]: 33%
Activity [6]: 39%
Activity [7]: inactive
Activity [8]: 25%

COC(=O)c1ccccc1NC(=O)/C=C/c1ccc(C)cc1
pKa [1]: 13.9
Activity [2]: 88%
Activity [3]: 28%

COC(=O)c1ccccc1NC(=O)/C(=C/c1ccccc1)c1ccccc1
Activity [11]: 23%
pKa [1]: 13.9
Activity [2]: 48%
Activity [3]: 63%
Activity [12]: 51%

Cc1ccc(/C=C/C(=O)Nc2ccccc2C(=O)O)cc1
Activity [13]: Active
Activity [4]: inactive
Activity [14]: inactive
EC50 [10]: 149 µM
pKa [1]: 3.5
Activity [5]: 40%
Activity [6]: 48%
Activity [7]: inactive
Activity [8]: 30%

COC(=O)c1ccccc1NC(=O)/C=C/c1ccc(OC(C)=O)cc1
pKa [1]: 13.8
Activity [2]: 84%
Activity [3]: 10%

COC(=O)c1ccccc1NC(=O)/C=C/c1ccc(Br)cc1
pKa [1]: 13.8
Activity [2]: 79%
Activity [3]: 41%

Cc1ccc(C(C)C)c(O)c1
Activity [15]: Active

COC(=O)c1ccccc1NC(=O)/C=C/c1ccccc1Cl
pKa [1]: 13.7
Activity [2]: 53%
Activity [3]: 29%

COC(=O)c1ccccc1NC(=O)/C=C/c1ccc(C(F)(F)F)cc1
pKa [1]: 13.7
Activity [2]: 81%
Activity [3]: 29%

O=C(O)[C@@H]1CCCN1C(=O)/C=C/c1ccccc1
Activity [4]: inactive
pKa [1]: 3.2
Activity [5]: 79%
Activity [6]: 65%
Activity [7]: inactive
Activity [8]: 5%

NC(=O)c1cccc(-c2cccc(OC(=O)NC3CCCCC3)c2)c1 [URB-597]
EC50 [10]: 0.1 µM
Activity [15]: Active

O=C(O)C1CCCCN1C(=O)/C=C/c1ccccc1 (racemic)
Activity [4]: inactive
pKa [1]: 3.3
Activity [5]: 71%
Activity [6]: 72%
Activity [7]: inactive
Activity [8]: 7%

COc1ccc(CCC(=O)Nc2ccccc2C(=O)O)cc1
Activity [4]: inactive
pKa [1]: 3.5
Activity [5]: 74%
Activity [6]: 57%
Activity [7]: inactive
Activity [8]: 6%

C=CCN=C=S
Activity [16]: Active

C=CC=O [ACROLEIN]
Activity [13]: Active
Activity [14]: inactive
EC50 [10]: 27 µM

COC(=O)c1ccccc1NC(=O)/C(C)=C/c1ccccc1
pKa [1]: 13.9
Activity [2]: 30%
Activity [3]: 49%
Activity [12]: 73%

COC(=O)c1ccccc1NC(=O)/C=C/c1ccc(Cl)cc1
pKa [1]: 13.8
Activity [2]: 70%
Activity [3]: 45%

O=C(Nc1ccccc1C(=O)O)/C(=C/c1ccccc1)c1ccccc1
Activity [4]: 34%
EC50 [10]: 11 µM
pKa [1]: 3.4
Activity [16]: Active
Activity [5]: 22%
Activity [7]: 14%
Activity [8]: 66%

COc1cccc(NC(=O)/C=C/c2ccc(Cl)cc2)c1
pEC50 [10]: inactive

COC(=O)c1ccccc1NC(=O)/C=C/c1ccccc1
Activity [11]: inactive
pKa [1]: 13.9
Activity [2]: 61%
Activity [3]: 22%
Activity [12]: inactive

C/C(=C\c1ccccc1)C(=O)Nc1ccccc1C(=O)O
Activity [13]: Active
Activity [4]: inactive
Activity [14]: inactive
EC50 [10]: 133 µM
pKa [1]: 3.5
Activity [5]: 29%
Activity [6]: 28%
Activity [7]: inactive
IC50 [17]: 27 µM
Activity [8]: 33%

COC(=O)c1ccccc1NC(=O)/C=C/c1ccc(OC(C)=O)c(OC(C)=O)c1
pKa [1]: 13.6
Activity [2]: 102%
Activity [3]: 12%

COC(=O)c1ccccc1NC(=O)/C=C/c1ccc(N(C)C)cc1
pKa [1]: 4.8
Activity [2]: 86%
Activity [3]: 27%

COc1ccccc1/C=C/C(=O)Nc1ccccc1C(=O)O
IC50 [9]: 51 µM
Activity [4]: inactive
EC50 [10]: 75 µM
pKa [1]: 3.4
Activity [5]: 14%
Activity [6]: 32%
Activity [7]: inactive
IC50 [17]: 41 µM
Activity [8]: 33%

O=C(/C=C/c1ccccc1)Nc1ccccc1C(=O)O
Activity [4]: inactive
pKa [1]: 3.5
Activity [5]: 42%
Activity [6]: 48%
Activity [7]: inactive
Activity [8]: 24%

COc1ccc(/C=C/C(=O)Nc2ccccc2C(=O)O)cc1OC
IC50 [9]: 126 µM
Activity [4]: inactive
pKa [1]: 3.5
Activity [5]: 56%
Activity [6]: 65%
Activity [7]: inactive
Activity [8]: 6%

Cc1ccc(C(C)C)cc1O [CARVACROL]
Activity [13]: inactive
Activity [14]: inactive
EC50 [10]: 17 µM

CC(=C\c1ccc(Cl)cc1)/C(C)=N/O [AP18 5]
IC50 [9]: 4 µM

CCCCCc1ccc(/C=C/C(=O)Nc2ccccc2C(=O)O)cc1
Activity [13]: Active
Activity [14]: Active
EC50 [10]: 28 µM
Activity [16]: Active
Activity [18]: inactive

COc1ccc(/C=C/C(=O)Nc2ccccc2C(=O)O)cc1
Activity [13]: Active
IC50 [9]: 12 µM
Activity [4]: inactive
Activity [14]: inactive
EC50 [10]: 49 µM
pKa [1]: 3.5
Activity [5]: 19%
Activity [6]: 68%
Activity [7]: inactive
Activity [8]: 27%

CN(C)c1ccc(/C=C/C(=O)Nc2ccccc2C(=O)O)cc1
Activity [4]: inactive
pKa [1]: 3.5

COC(=O)c1ccccc1NC(=O)/C=C/c1ccc([N+](=O)[O-])cc1
pKa [1]: 13.6
